Experimental data published in ChEMBL document CHEMBL5038583, “Highly Potent and Selective Butyrylcholinesterase Inhibitors for Cognitive Improvement and Neuroprotection” (J Med Chem, 2021).

Tests used:
Cholinesterase [1] = biological target: Cholinesterase (Equus caballus, UniProt P81908); experiment: Inhibition of equine serum BChE using butyrylthiocholine iodide as substrate preincubated for 5 mins followed by substrate addition and measured after 2 mins by DTNB-reagent based Ellman's method
Cholinesterase (Equus caballus, UniProt P81908), sequence (P81908 whole entry): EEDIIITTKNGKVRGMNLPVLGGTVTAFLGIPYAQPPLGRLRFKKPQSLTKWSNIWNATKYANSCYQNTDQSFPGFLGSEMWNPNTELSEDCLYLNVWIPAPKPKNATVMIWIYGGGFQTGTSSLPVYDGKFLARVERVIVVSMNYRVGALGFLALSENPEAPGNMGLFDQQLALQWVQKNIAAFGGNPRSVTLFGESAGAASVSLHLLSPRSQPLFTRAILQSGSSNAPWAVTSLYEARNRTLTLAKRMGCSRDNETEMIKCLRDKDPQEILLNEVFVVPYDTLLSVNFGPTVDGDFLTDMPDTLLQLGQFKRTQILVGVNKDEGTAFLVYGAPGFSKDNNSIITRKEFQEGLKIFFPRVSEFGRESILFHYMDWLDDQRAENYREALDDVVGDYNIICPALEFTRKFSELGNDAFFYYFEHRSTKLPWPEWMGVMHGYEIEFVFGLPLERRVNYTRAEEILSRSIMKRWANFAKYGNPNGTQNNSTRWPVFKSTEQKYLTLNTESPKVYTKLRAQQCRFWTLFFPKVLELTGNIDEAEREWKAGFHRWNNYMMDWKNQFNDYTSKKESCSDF

[2] = biological target: Cholinesterase (Equus caballus) (UniProt P81908); experiment: Inhibition of equine serum BChE at 10 uM using butyrylthiocholine iodide as substrate preincubated for 5 mins followed by substrate addition and measured after 2 mins by DTNB-reagent based Ellman's method relative to control; conditions: time 7.0 min
Cholinesterase (Equus caballus), sequence (P81908 whole entry): as above
Procedure, shortened: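 Ellman method with equine BChE at 2.5 units/mL in pH 8.0 phosphate buffer with DTNB. Preincubation 5 min at room temperature, then butyrylthiocholine iodide (0.075 M solution) added; absorbance at 412 nm after 2 min. Ethanol sample gives 100% activity. Triplicates, at least three runs.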

Cholinesterase [3] = biological target: Cholinesterase (Homo sapiens, UniProt P06276); experiment: Inhibition of human serum BChE using butyrylthiocholine iodide as substrate preincubated for 20 mins followed by substrate addition and measured after 2 mins by DTNB-reagent based Ellman's method
Cholinesterase (Homo sapiens, UniProt P06276), sequence (P06276 whole entry): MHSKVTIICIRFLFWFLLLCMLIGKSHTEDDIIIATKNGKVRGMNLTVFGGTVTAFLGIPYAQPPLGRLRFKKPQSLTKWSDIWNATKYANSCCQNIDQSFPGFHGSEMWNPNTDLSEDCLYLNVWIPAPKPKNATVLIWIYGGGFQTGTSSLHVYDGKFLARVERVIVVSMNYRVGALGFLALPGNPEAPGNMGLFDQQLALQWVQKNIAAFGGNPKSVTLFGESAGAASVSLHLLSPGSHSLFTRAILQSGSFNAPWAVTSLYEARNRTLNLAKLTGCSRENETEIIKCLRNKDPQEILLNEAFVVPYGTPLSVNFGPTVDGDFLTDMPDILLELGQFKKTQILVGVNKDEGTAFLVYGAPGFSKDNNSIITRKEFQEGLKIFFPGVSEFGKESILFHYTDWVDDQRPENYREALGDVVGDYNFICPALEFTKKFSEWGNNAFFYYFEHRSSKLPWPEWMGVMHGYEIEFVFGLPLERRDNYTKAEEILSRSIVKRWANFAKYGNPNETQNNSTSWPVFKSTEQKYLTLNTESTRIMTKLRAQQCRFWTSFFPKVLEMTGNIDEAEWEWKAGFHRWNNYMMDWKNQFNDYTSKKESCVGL
Procedure, shortened: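 hBChE at 0.015 units/mL with DTNB in phosphate buffer pH 8.0, preincubated 20 min at room temperature with at least six concentrations (10⁻⁴−10⁻⁹). Butyrylthiocholine iodide (0.075 M solution) added; A412 read after 2 min at 25 °C. IC50 from % activity vs log concentration; triplicates in at least three runs.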

[4] = Toxicity in ICR mouse assessed as increase in body weight administered for 14 days and measured daily; conditions: in vivo, 15 mg/kg, 336 h

| SMILES | IC50 (Cholinesterase [1]) [nM] | further results |
| --- | --- | --- |
| Nc1nonc1-c1nc2ccccc2n1CC(=O)Nc1ccc2ccccc2c1 | 352000 | – |
| CC(=O)c1cccc(NC(=O)Cn2c(-c3nonc3N)nc3ccccc32)c1 | 191 | – |
| CC(=O)Nc1cccc(NC(=O)Cn2c(-c3nonc3N)nc3ccccc32)c1 | 1130 | – |
| Nc1nonc1-c1nc2ccccc2n1CC(=O)Nc1ccc2ccccc2n1 | 507 | – |
| COc1cccc(NC(=O)Cn2c(-c3nonc3N)nc3ccccc32)c1 | 1710 | – |
| Nc1nonc1-c1nc2ccccc2n1CC(=O)Nc1cccc(F)c1 | 1040 | – |
| CC(=O)c1ccc(NC(=O)Cn2c(-c3nonc3N)nc3ccccc32)cc1 | 2270 | – |
| Cc1cc2nc(-c3nonc3N)n(CC(=O)Nc3ccc4ncccc4c3)c2cc1C | 11300 | – |
| COC(=O)c1ccc(NC(=O)Cn2c(-c3nonc3N)nc3ccccc32)cc1 | 5380 | – |
| Nc1nonc1-c1nc2ccccc2n1CC(=O)Nc1ccc(Cl)cc1 | – | inhibition [2]: < 50% |
| Nc1ccccc1-c1nc2ccccc2n1CC(=O)Nc1ccc2ncccc2c1 | – | inhibition [2]: < 50% |
| CC(=O)Nc1ccc(NC(=O)Cn2c(-c3nonc3N)nc3ccccc32)cc1 | 6540 | – |
| COc1cc(NC(=O)Cn2c(-c3nonc3N)nc3ccccc32)cc(OC)c1OC | 6640 | – |
| Nc1nonc1-c1nc2ccccc2n1CC(=O)Nc1ccc(-c2ccccc2)cc1 | – | inhibition [2]: < 50% |
| Nc1nonc1-c1nc2ccccc2n1CCC(=O)Nc1ccc2ncccc2c1 | 253 | – |
| Cc1cccc(NC(=O)Cn2c(-c3nonc3N)nc3ccccc32)c1 | 236 | – |
| Cc1ccc(NC(=O)Cn2c(-c3nonc3N)nc3ccccc32)cc1 | 10300 | – |
| COc1ccc(NC(=O)Cn2c(-c3nonc3N)nc3ccccc32)cc1 | – | inhibition [2]: < 50% |
| O=C(Cn1c(-c2ccccc2[N+](=O)[O-])nc2ccccc21)Nc1ccc2ncccc2c1 | – | inhibition [2]: < 50% |
| Nc1nonc1-c1nc2ccccc2n1CC(=O)Nc1ccccc1 | 2960 | – |
| Nc1nonc1-c1nc2ccccc2n1CC(=O)Nc1ccc2ncccc2c1 | 705 | – |

| SMILES | IC50 (Cholinesterase [1]) [nM] | further results |
| --- | --- | --- |
| COC(=O)c1cccc(NC(=O)Cn2c(-c3nonc3N)nc3ccccc32)c1 | 27 | IC50 (Cholinesterase [3]): 180 nM |
| Nc1nonc1-c1nc2ccccc2n1CC(=O)Nc1ccnc2ccccc12 | 51 | IC50 (Cholinesterase [3]): 212 nM |
| Cc1cc2nc(-c3nonc3N)n(CC(=O)Nc3cccc4ccccc34)c2cc1C | 108 | – |
| Nc1nonc1-c1nc2ccccc2n1CC(=O)Nc1cccc(Br)c1 | 83 | IC50 (Cholinesterase [3]): 212 nM |
| O=C(Cn1c(-c2ccoc2)nc2ccccc21)Nc1ccc2ncccc2c1 | – | inhibition [2]: < 50% |
| Nc1ccc(NC(=O)Cn2c(-c3nonc3N)nc3ccccc32)cc1 | – | inhibition [2]: < 50% |
| Nc1nonc1-c1nc2ccccc2n1CC(=O)Nc1ccccc1Cl | 2730 | – |
| Nc1nonc1-c1nc2ccccc2n1CC(=O)Nc1cccc(Cl)c1 | 33 | IC50 (Cholinesterase [3]): 128 nM |
| Cc1cc2nc(-c3nonc3N)n(CC(=O)Nc3cnc4ccccc4c3)c2cc1C | 28500 | – |
| Nc1nonc1-c1nc2ccccc2n1CC(=O)Nc1ccccc1F | 124 | – |
| Cc1cccc(NC(=O)Cn2c(-c3nonc3N)nc3ccccc32)c1C | 326 | – |
| COc1cc2c(cc1OC)C(=O)C(CC1CCN(Cc3ccccc3)CC1)C2 (configuration not stated) [DONEPEZIL] | – | Activity [4]: Toxic |
| Nc1nonc1-c1nc2ccccc2n1CC(=O)Nc1ccc(Br)cc1 | – | inhibition [2]: < 50% |
| Nc1nonc1-c1nc2ccccc2n1CCCCC(=O)Nc1ccc2ncccc2c1 | – | inhibition [2]: < 50% |
| Nc1nonc1-c1nc2ccccc2n1CC(=O)Nc1ccc([N+](=O)[O-])cc1 | 30 | IC50 (Cholinesterase [3]): 80 nM |
| Nc1nonc1-c1nc2ccccc2n1CC(=O)Nc1ccc2c(c1)OCO2 | 2210 | – |
| Nc1nonc1-c1nc2ccccc2n1CC(=O)Nc1cccc2ncccc12 | 920 | – |
| N#Cc1cccc(NC(=O)Cn2c(-c3nonc3N)nc3ccccc32)c1 | 51 | IC50 (Cholinesterase [3]): 250 nM |
| O=C(Cn1c(-c2ccccc2)nc2ccccc21)Nc1ccc2ncccc2c1 | – | inhibition [2]: < 50% |
| Nc1nonc1-c1nc2ccccc2n1CC(=O)Nc1cccc(F)c1F | 270 | – |
